pEC50, pIC50: −log10 of the molar value. The source made the active and inactive calls. The calls are words filed in the database; no cut-off is given here.

For assay [1], the target named is T1, RAC-gamma serine/threonine-protein kinase (Homo sapiens, UniProt Q9Y243). In words: Inhibition of AKT3 in presence of 0.2 uM ATP. The procedure, abridged:
(§1)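 Biochemical kinase IC50s, each run with ATP at or below its Km.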

In assay [2] the target is Protein kinase C alpha type (Homo sapiens, UniProt P17252). In words: Inhibition of PKCa.
The target in assay [3] is T2, Serine/threonine-protein kinase AKT (Homo sapiens, UniProt P31751+Q9Y243+P31749). In words: Activity against AKT-mediated GSK3 S9P phosphorylation in human DOV13 cell line. It is filed as functional, cell-based.
Assay [4] has as its target RAF proto-oncogene serine/threonine-protein kinase (Homo sapiens, UniProt P04049). In words: Inhibition of RAF1. The essentials: as §1
The target of assay [5] is RAC-alpha serine/threonine-protein kinase (Homo sapiens, UniProt P31749). In words: Inhibition of AKT1. The essentials: as §1
The target of assay [6] is Mast/stem cell growth factor receptor Kit (Homo sapiens, UniProt P10721). In words: Inhibition of Kit.
For assay [7], the target named is Hepatocyte growth factor receptor (Homo sapiens, UniProt P08581). In words: Inhibition of Met. The essentials:
as §1

In assay [8] the target is T3, cAMP-dependent protein kinase (PKA) (Homo sapiens, UniProt P22694+P17612+P22612). In words: Inhibitory activity against PKA in human UACC903 cell line at 33 nM. It is filed as functional, cell-based. To be noted: UACC-903. The procedure, abridged: (§2)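 UACC903 melanoma cells were pre-incubated with the test compound at various concentrations for 45 min, then stimulated with 7 μM forskolin for 15 min before lysis. Lysates were Western blotted for phospho-VASP as the PKA read-out, with phospho-MDM2 as the AKT read-out.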

In assay [9] the target is T2, Serine/threonine-protein kinase AKT. In words: Activity against AKT-mediated PRAS40 T246P phosphorylation in human DOV13 cell line. Type of assay: functional, cell-based.
The target in assay [10] is Calcium/calmodulin-dependent protein kinase type II subunit alpha (Homo sapiens, UniProt Q9UQM7). In words: Inhibition of CamK2alpha. The procedure, abridged:
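IC50 from an in vitro kinase assay with ATP at or below its Km.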

The target in assay [11] is T3, cAMP-dependent protein kinase (PKA). In words: Inhibition of PKA. Type of assay: protein assay. The essentials:
as §1

A further assay has as its system DOV13. In words: Antiproliferative activity against human DOV13 cell line. Type of assay: functional, cell-based.
Assay [12] concerns the target T3, cAMP-dependent protein kinase (PKA). In words: Inhibitory activity against PKA in human UACC903 cell line at 10 nM. The note with it: UACC-903. It is filed as functional, cell-based. The procedure, abridged: as §2
Assay [13] concerns the target Mitogen-activated protein kinase 3 (Homo sapiens, UniProt P27361). In words: Inhibition of ERK1. The procedure, abridged: as §1
In assay [14] the target is T1, RAC-gamma serine/threonine-protein kinase. In words: Inhibition of AKT3. The essentials:
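Kinase IC50 determined in a biochemical kinase assay with ATP at or below its Km.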

Assay [15] addresses T2, Serine/threonine-protein kinase AKT. In words: Activity against AKT-mediated S6RP S235/236P phosphorylation in human DOV13 cell line. It is filed as functional, cell-based.

T1 sequence (Q9Y243 whole entry): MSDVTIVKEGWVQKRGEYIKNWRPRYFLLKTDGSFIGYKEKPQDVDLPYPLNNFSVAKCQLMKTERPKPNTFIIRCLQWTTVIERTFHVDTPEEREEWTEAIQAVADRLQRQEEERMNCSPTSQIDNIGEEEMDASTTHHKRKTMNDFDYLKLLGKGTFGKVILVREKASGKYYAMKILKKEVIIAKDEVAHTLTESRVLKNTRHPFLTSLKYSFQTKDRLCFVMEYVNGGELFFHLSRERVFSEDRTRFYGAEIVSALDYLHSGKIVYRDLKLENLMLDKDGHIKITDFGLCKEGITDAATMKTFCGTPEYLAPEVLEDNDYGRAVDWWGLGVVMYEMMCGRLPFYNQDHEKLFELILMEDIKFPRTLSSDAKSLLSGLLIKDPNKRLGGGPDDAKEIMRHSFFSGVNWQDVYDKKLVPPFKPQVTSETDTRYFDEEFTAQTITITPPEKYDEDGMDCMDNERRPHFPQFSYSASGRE
RAC-alpha serine/threonine-protein kinase, sequence (P31749 whole entry): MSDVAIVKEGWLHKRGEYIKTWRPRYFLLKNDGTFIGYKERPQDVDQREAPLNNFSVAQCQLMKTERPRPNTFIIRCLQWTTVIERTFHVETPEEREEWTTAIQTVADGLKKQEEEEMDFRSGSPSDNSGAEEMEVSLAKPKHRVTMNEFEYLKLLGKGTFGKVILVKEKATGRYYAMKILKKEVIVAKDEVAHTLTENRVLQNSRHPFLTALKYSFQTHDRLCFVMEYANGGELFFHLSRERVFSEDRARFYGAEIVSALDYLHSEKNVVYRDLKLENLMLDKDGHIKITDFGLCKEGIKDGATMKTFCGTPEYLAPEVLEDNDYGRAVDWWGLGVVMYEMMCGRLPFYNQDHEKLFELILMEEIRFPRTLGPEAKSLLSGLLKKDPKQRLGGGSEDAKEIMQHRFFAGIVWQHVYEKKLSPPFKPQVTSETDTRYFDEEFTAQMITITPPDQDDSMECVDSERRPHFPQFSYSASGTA
Hepatocyte growth factor receptor, sequence (P08581 whole entry): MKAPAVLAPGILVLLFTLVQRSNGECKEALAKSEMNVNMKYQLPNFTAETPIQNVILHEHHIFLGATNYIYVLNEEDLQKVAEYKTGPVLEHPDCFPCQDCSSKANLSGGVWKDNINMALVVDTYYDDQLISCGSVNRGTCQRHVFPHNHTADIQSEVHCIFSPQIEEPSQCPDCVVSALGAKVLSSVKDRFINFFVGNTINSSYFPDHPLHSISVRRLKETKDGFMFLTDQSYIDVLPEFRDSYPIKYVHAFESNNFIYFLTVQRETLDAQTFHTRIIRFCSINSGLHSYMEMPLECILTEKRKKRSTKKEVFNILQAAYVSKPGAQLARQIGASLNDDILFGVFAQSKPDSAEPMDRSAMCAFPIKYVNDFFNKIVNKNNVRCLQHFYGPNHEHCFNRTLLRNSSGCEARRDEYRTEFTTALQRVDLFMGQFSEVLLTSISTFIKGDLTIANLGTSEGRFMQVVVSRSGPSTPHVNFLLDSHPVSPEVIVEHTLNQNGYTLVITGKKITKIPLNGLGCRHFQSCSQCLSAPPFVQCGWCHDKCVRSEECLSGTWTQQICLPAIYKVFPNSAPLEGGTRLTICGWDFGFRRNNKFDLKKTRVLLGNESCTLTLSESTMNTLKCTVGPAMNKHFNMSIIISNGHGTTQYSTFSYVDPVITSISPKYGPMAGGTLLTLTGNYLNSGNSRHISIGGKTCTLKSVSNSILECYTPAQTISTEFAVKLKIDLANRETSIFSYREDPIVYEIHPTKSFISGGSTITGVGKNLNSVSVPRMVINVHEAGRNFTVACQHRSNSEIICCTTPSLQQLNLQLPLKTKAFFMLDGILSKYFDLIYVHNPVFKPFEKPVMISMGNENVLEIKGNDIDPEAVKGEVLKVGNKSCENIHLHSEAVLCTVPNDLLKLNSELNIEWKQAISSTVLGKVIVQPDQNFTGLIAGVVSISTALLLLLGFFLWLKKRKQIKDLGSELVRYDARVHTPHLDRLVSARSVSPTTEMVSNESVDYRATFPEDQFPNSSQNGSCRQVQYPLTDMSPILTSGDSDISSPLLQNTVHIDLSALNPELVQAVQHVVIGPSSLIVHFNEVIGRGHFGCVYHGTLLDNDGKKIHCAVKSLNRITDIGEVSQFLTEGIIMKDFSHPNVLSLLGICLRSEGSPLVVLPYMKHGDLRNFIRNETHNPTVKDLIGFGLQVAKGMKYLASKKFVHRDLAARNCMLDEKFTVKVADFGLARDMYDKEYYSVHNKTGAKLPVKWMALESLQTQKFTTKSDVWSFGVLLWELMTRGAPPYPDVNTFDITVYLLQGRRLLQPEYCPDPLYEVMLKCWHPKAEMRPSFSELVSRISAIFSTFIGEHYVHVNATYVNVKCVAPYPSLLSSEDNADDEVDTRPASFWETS
Calcium/calmodulin-dependent protein kinase type II subunit alpha, sequence (Q9UQM7 whole entry): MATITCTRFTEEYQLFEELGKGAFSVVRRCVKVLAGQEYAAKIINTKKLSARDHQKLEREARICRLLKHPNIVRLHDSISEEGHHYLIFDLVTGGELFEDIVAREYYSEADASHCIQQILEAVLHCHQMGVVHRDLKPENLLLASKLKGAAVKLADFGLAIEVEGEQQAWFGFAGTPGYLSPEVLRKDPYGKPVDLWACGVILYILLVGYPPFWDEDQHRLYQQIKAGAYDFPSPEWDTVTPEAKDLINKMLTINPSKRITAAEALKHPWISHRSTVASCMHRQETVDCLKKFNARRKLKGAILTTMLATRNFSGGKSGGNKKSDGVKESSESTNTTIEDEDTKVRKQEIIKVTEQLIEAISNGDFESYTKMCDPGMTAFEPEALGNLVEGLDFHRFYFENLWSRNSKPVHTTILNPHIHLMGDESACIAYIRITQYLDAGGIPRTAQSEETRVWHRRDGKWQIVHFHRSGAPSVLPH
Mitogen-activated protein kinase 3, sequence (P27361 whole entry): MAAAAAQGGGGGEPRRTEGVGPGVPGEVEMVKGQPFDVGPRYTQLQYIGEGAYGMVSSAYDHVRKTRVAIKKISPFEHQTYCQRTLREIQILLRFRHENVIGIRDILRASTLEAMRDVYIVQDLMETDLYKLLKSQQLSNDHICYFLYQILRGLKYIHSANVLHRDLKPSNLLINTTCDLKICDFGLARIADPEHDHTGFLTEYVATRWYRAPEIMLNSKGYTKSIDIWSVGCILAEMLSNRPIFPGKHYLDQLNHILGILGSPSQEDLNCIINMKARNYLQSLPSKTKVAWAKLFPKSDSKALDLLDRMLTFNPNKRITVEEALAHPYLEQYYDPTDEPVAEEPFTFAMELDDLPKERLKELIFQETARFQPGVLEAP
Mast/stem cell growth factor receptor Kit, sequence (P10721 whole entry): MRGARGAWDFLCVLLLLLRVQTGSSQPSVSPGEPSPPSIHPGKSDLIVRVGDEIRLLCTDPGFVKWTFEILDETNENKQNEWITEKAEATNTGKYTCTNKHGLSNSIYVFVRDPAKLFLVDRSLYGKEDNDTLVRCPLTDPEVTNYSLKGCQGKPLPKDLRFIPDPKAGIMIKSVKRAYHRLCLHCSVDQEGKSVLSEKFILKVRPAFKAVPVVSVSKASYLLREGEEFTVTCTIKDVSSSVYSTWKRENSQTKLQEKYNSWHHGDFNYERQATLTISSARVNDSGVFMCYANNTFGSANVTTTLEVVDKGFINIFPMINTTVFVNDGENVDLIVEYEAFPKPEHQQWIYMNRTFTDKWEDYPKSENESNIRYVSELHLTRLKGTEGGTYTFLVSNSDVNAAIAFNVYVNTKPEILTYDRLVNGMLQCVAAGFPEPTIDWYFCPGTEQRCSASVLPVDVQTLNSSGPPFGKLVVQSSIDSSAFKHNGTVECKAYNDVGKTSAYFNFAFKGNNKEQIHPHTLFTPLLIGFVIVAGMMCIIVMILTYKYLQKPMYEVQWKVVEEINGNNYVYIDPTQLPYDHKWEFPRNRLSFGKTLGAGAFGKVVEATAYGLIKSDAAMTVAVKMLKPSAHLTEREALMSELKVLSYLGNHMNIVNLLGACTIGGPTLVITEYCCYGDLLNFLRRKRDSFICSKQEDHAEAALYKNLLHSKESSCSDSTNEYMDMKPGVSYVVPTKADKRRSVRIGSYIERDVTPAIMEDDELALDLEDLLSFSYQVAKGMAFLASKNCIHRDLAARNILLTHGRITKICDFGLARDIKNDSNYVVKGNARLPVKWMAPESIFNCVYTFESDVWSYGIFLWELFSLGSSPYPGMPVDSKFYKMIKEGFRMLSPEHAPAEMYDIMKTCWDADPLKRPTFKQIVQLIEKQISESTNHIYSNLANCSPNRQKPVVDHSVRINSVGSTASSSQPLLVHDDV

In the case of `CNc1nccc(-c2ccc(C(=O)N[C@@H](Cc3ccc(Cl)cc3Cl)C(=O)OC)s2)n1`, the pIC50 in assay [1] is 5.62.
As to `CNc1nccc(-c2ccc(C(=O)NCCc3cccc(Cl)c3)s2)n1`, the pIC50 in assay [1] was 5.27.
Regarding `CNc1nccc(-c2ccc(C(=O)NC(CN)Cc3ccc(Cl)cc3Cl)s2)n1` (stereo unspecified), the negative-log IC50 (pIC50) in assay [1] is 8.32.
With `CNc1nccc(-c2ccc(NC(=O)OCc3ccc(F)cc3)s2)n1`, in [1], the pIC50 is 5.13.
The same measure, in the same setting: with `Nc1nccc(-c2ccc(C(=O)NCCc3ccc(Cl)cc3Cl)s2)n1` the figure was 6.21; with `CNc1nccc(-c2ccc(C(=O)NCCN(C)C)s2)n1`, 5.15.
Turning to `CNc1nccc(-c2ccc(C(=O)NCCc3ccncc3)s2)n1`, in [1], the negative-log IC50 (pIC50) was under 4.60.
For `CNc1nccc(-c2ccc(C(=O)NCCc3ccc(C)cc3)s2)n1`, the pIC50 in [1] is under 4.60.
On to `CNc1nccc(-c2ccc(C(=O)NCCc3ccc(S(N)(=O)=O)cc3)s2)n1`, for which the pIC50 in [1] was 4.72.
Consider `CNc1nccc(-c2ccc(CNCCc3ccc(Cl)cc3Cl)s2)n1`, for which the pIC50 in assay [1] is 5.28.
Turning to `CNc1nccc(-c2ccc(NC(=O)NCc3ccc(Cl)cc3Cl)s2)n1`, the pIC50 in assay [1] is 5.68.
Still for that read-out and setting: with `CNc1nccc(-c2ccc(C(=O)N[C@H](CCN)Cc3ccc(Cl)cc3Cl)s2)n1` the figure was 7.57; with `CNc1nccc(-c2ccc(C(=O)NC[C@@H](N)c3ccccc3)s2)n1`, 5.55; with `CNc1nccc(-c2ccc(C(=O)NCCc3ccc(Br)cc3)s2)n1`, 5.59.
In the case of `CNc1nccc(-c2ccc(C(=O)NCCc3ccc(OC)cc3)s2)n1`, in assay [1], the pIC50 was under 4.60.
Take `CNc1nccc(-c2ccc(C(=O)Nc3ccc(F)cc3)s2)n1`: the pIC50 in assay [1] is under 4.60.
With `CNc1nccc(-c2ccc(C(=O)N[C@H](CN)Cc3ccc(Cl)cc3Cl)s2)n1`, the pIC50 is 7.18 in [2]; under 5.00 in [4]; 8.22 in [5]; 6.96 in assay [6]; 5.96 in assay [7]; 5.10 in assay [10]. Further, the pIC50 in assay [13] was 6.40; in assay [14], 8.52. In addition, the values for the EC50 in [3], in [9] and in assay [15] were 0.32 µM, 0.16 µM and 0.37 µM, respectively. The outcome in [8] and in [12] was Active. The compound further showed a 50% inhibitory concentration (IC50) in [11] of 0.0001 µM. In the assay on DOV13, the negative-log EC50 (pEC50) was 6.00.
With `CNc1nccc(-c2ccc(C(=O)N[C@@H](CN)Cc3ccc(Cl)cc3Cl)s2)n1`, the negative-log IC50 (pIC50) in assay [1] is 6.62.
Consider `CNc1nccc(-c2ccc(C(=O)NCCc3ccc(Cl)cc3)s2)n1`, for which the pIC50 in [1] is 5.96.
Turning to `CN(C)c1nccc(-c2ccc(C(=O)NCCc3ccc(Cl)cc3Cl)s2)n1`, the pIC50 in assay [1] was under 4.60.
As for `CNc1nccc(-c2ccc(C(=O)N[C@H](CO)Cc3ccc(Cl)cc3Cl)s2)n1`, the pIC50 in assay [1] was 6.55.
Consider `CNc1nccc(-c2ccc(S(=O)(=O)NCCc3ccc(Cl)cc3Cl)s2)n1`, for which the pIC50 in [1] is under 4.60.
Still for that read-out and setting: next, `CCC(CNC(=O)c1ccc(-c2ccnc(NC)n2)s1)c1ccc(Cl)cc1Cl` (stereo unspecified): 6.00; `CNc1nccc(-c2ccc(C(=O)N[C@H](C)Cc3ccc(Cl)cc3Cl)s2)n1`: 6.09.
For the compound `CNc1nccc(-c2ccc(C(=O)NCc3ccc(F)cc3)s2)n1`, the negative-log IC50 (pIC50) in [1] is 5.33.
As for `CNc1nccc(-c2ccc(C(=O)NCC(c3ccccc3)c3ccccc3)s2)n1`, the pIC50 in assay [1] was under 4.60.
Consider `CNc1nccc(-c2ccc(C(=O)NCCN)s2)n1`, for which, in [1], the negative logarithm of the IC50 (pIC50) is 5.89.
As to `CNc1nccc(-c2ccc(C(=O)N[C@@H](Cc3ccc(Cl)cc3Cl)CN(C)C)s2)n1`, in assay [1], the pIC50 is 7.96.
Regarding `CNc1nccc(-c2ccc(C(=O)NCCc3ccccc3Cl)s2)n1`, in assay [1], the pIC50 is 5.54.
On the same count and under the same terms, next, `CNc1nccc(-c2ccc(C(=O)NCCCc3ccc(F)cc3)s2)n1`: 4.74; `CCNc1nccc(-c2ccc(C(=O)NCCc3ccc(Cl)cc3Cl)s2)n1`: 5.82; `CNc1nccc(-c2ccc(C(=O)NCCc3ccccc3)s2)n1`: 5.30.
Still for that read-out and setting: next, `CNc1nccc(-c2ccc(C(=O)NCCc3ccc(Cl)cc3Cl)s2)n1`: 6.00.
Same read-out and setting: next, `CCCNc1nccc(-c2ccc(C(=O)NCCc3ccc(Cl)cc3Cl)s2)n1`: under 4.60; `CNc1nccc(-c2ccc(NC(=O)CCc3ccc(F)cc3)s2)n1`: 5.64; `CNc1nccc(-c2ccc(C(=O)NCCc3ccc(F)cc3)s2)n1`: 5.52.
As to `CNc1nccc(-c2ccc(C(=O)NCC(C)c3ccc(Cl)cc3Cl)s2)n1` (stereo unspecified), the pIC50 in [1] is 6.18.
